Results from ChEMBL document CHEMBL4052819 (2017).
Converted amounts (≈) assume the structure as drawn. The source made the active and inactive calls. No cut-off for these calls is given here. Non-standard residues stand in square brackets, D forms with d. Residues, ends and D or L forms follow the SMILES beside them. *: point of attachment. Cha = N[C@@H](CC1CCCCC1)C(=O)O; Heptanoyl = CCCCCCC(=O)*; Dab = NCC[C@H](N)C(=O)O

Tests used:
Staphylococcus aureus [1] = assay: Antibacterial activity against methicillin-resistant Staphylococcus aureus ATCC 43300 after 18 to 20 hrs by broth microdilution method; type: functional
Outline: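 Broth microdilution in tryptic soy broth: 2-fold dilutions mixed 1:1 with ~1.5 × 10^5 CFU/mL bacterial suspension in TSB, final 0.5–32 μg/mL, 37 °C for 18–20 h. MIC = lowest concentration with no visible growth. At least three independent experiments, one replicate each.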

Acinetobacter baumannii [2] = assay: Bactericidal activity against Acinetobacter baumannii ATCC 19606; type: functional; settings: ATCC 19606 = CIP 70.34 = JCM 6841, read-out: MBC99.9
Outline: (§1)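 MBC from MIC plates at end point: 50 μL from each well with no visible growth plated on tryptic soy agar and counted. MBC taken as lowest concentration giving ≥99.9% fall in viable count relative to initial inoculum. Three independent experiments, one replicate each.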

Klebsiella pneumoniae [3] = assay: Bactericidal activity against Klebsiella pneumoniae ATCC 13883; type: functional; settings: read-out: MBC99.9; outline: as §1
Pseudomonas aeruginosa [4] = assay: Antibacterial activity against Pseudomonas aeruginosa ATCC 27853 after 18 to 20 hrs by broth microdilution method; type: functional
Outline: (§2)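 Broth microdilution in tryptic soy broth: 2-fold dilutions mixed 1:1 with ~1.5 × 10^5 CFU/mL inoculum, final 0.5–32 μg/mL; 37 °C, 18–20 h. MIC taken as lowest concentration giving no visible growth. At least three independent experiments, one replicate each.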

Staphylococcus aureus [5] = assay: Antibacterial activity against Staphylococcus aureus ATCC 29213 after 18 to 20 hrs by broth microdilution method; type: functional; outline: as §2
Enterococcus faecium [6] = assay: Bactericidal activity against Enterococcus faecium ATCC 19434; type: functional; settings: read-out: MBC99.9; outline: as §1
Escherichia coli [7] = assay: Bactericidal activity against Escherichia coli ATCC 25922; type: functional; settings: read-out: MBC99.9; outline: as §1
Escherichia coli [8] = assay: Antibacterial activity against Escherichia coli ATCC 25922 after 18 to 20 hrs in presence of 95% serum by broth microdilution method; type: functional
Outline: (§3)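 Same microdilution with human serum as medium: compound 2-fold diluted in 100% serum, mixed 1:1 with 90% serum holding ~1.5 × 10^5 CFU/mL, giving 95% serum and final 0.5–64 μg/mL. MIC read as no visible growth after incubation as for the broth test.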

Acinetobacter baumannii [9] = assay: Antibacterial activity against Acinetobacter baumannii ATCC 19606 after 18 to 20 hrs by broth microdilution method; type: functional; settings: ATCC 19606 = CIP 70.34 = JCM 6841
Pseudomonas aeruginosa [10] = assay: Bactericidal activity against Pseudomonas aeruginosa ATCC 27853 after 60 mins in presence of LPS; type: functional
Outline: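 P. aeruginosa at ~10^6 CFU/mL in TSB with E. coli O111:B4 LPS (final 10, 25, 50 or 100 μg/mL), then compound at final 16 μg/mL. Incubated 37 °C, 200 rpm, 60 min; survivors counted on TSA. Three independent experiments, one replicate each.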

Escherichia coli [11] = assay: Antibacterial activity against Escherichia coli ATCC 25922 after 18 to 20 hrs by broth microdilution method; type: functional; outline: as §2
Staphylococcus aureus [12] = assay: Bactericidal activity against Staphylococcus aureus ATCC 29213; type: functional; settings: read-out: MBC99.9; outline: as §1
Enterococcus faecium [13] = assay: Antibacterial activity against Enterococcus faecium ATCC 19434 after 18 to 20 hrs by broth microdilution method; type: functional; outline: as §2
Staphylococcus aureus [14] = assay: Bactericidal activity against methicillin-resistant Staphylococcus aureus ATCC 43300; type: functional; settings: read-out: MBC99.9
Outline: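 MBC taken at the end of the MIC test: 50 μL from each well without visible growth plated on tryptic soy agar. MBC = lowest concentration giving ≥99.9% reduction in viable cells relative to the initial inoculum. Three independent experiments, one replicate each.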

Pseudomonas aeruginosa [15] = assay: Bactericidal activity against Pseudomonas aeruginosa ATCC 27853; type: functional; settings: read-out: MBC99.9; outline: as §1
Klebsiella pneumoniae [16] = assay: Antibacterial activity against Klebsiella pneumoniae ATCC 13883 after 18 to 20 hrs by broth microdilution method; type: functional
Staphylococcus aureus [17] = assay: Antibacterial activity against Staphylococcus aureus ATCC 29213 after 18 to 20 hrs in presence of 95% serum by broth microdilution method; type: functional; outline: as §3
Acinetobacter baumannii [18] = assay: Potentiation of vancomycin-mediated antibacterial activity against Acinetobacter baumannii ATCC 19606 assessed as decrease in vancomycin MIC at 4 ug/ml by checkerboard method relative to control; type: functional, ATCC 19606 = CIP 70.34 = JCM 6841
Escherichia coli [19] = assay: Antibacterial activity against Escherichia coli ATCC 25922 in presence of 100% serum after 6 hrs by broth microdilution method; type: functional; settings: ATCC 25922, 6 h
Outline: (§4)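 Serum stability: compound added to 100% human serum at final 64 μg/mL, held at 37 °C, sampled at 0, 6, 12 and 24 h. […] Residual activity compared with untreated control.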

Escherichia coli [20] = assay: Antibacterial activity against Escherichia coli ATCC 25922 in presence of 100% serum after 12 hrs by broth microdilution method; type: functional; settings: ATCC 25922, 12 h; outline: as §4
Acinetobacter baumannii [21] = assay: Potentiation of rifampicin-mediated antibacterial activity against Acinetobacter baumannii ATCC 19606 assessed as rifampicin MIC at 2 ug/ml by checkerboard method (reference value: 16 ug/ml); type: functional; settings: ATCC 19606 = CIP 70.34 = JCM 6841
Acinetobacter baumannii [22] = assay: Potentiation of rifampicin-mediated antibacterial activity against Acinetobacter baumannii ATCC 19606 assessed as decrease in rifampicin MIC at 4 ug/ml by checkerboard method relative to control; type: functional, ATCC 19606 = CIP 70.34 = JCM 6841
Escherichia coli [23] = assay: Antibacterial activity against Escherichia coli ATCC 25922 in presence of 100% serum measured immediately post compound addition in serum by broth microdilution method; type: functional; outline: as §4
Klebsiella pneumoniae [24] = assay: Potentiation of ampicillin-mediated antibacterial activity against Klebsiella pneumoniae ATCC 13883 assessed as decrease in ampicillin MIC at 4 ug/ml by checkerboard method relative to control; type: functional
Acinetobacter baumannii [25] = assay: Potentiation of ampicillin-mediated antibacterial activity against Acinetobacter baumannii ATCC 19606 assessed as decrease in ampicillin MIC at 4 ug/ml by checkerboard method relative to control; type: functional, ATCC 19606 = CIP 70.34 = JCM 6841
Acinetobacter baumannii [26] = assay: Potentiation of erythromycin-mediated antibacterial activity against Acinetobacter baumannii ATCC 19606 assessed as decrease in erythromycin MIC at 4 ug/ml by checkerboard method relative to control; type: functional, ATCC 19606 = CIP 70.34 = JCM 6841
Klebsiella pneumoniae [27] = assay: Potentiation of rifampicin-mediated antibacterial activity against Klebsiella pneumoniae ATCC 13883 assessed as decrease in rifampicin MIC at 2 ug/ml by checkerboard method relative to control; type: functional
Klebsiella pneumoniae [28] = assay: Potentiation of vancomycin-mediated antibacterial activity against Klebsiella pneumoniae ATCC 13883 assessed as decrease in vancomycin MIC at 4 ug/ml by checkerboard method relative to control; type: functional
Escherichia coli [29] = assay: Antibacterial activity against Escherichia coli ATCC 25922 in presence of 100% serum after 24 hrs by broth microdilution method; type: functional; settings: ATCC 25922, 24 h; outline: as §4
Acinetobacter baumannii [30] = assay: Potentiation of clarithromycin-mediated antibacterial activity against Acinetobacter baumannii ATCC 19606 assessed as decrease in clarithromycin MIC at 4 ug/ml by checkerboard method relative to control; type: functional, ATCC 19606 = CIP 70.34 = JCM 6841
Klebsiella pneumoniae [31] = assay: Potentiation of clarithromycin-mediated antibacterial activity against Klebsiella pneumoniae ATCC 13883 assessed as decrease in clarithromycin MIC at 4 ug/ml by checkerboard method relative to control; type: functional
Klebsiella pneumoniae [32] = assay: Potentiation of erythromycin-mediated antibacterial activity against Klebsiella pneumoniae ATCC 13883 assessed as decrease in erythromycin MIC at 4 ug/ml by checkerboard method relative to control; type: functional
Klebsiella pneumoniae [33] = assay: Potentiation of rifampicin-mediated antibacterial activity against Klebsiella pneumoniae ATCC 13883 assessed as rifampicin MIC at 2 ug/ml by checkerboard method (reference value: 16 ug/ml); type: functional
Staphylococcus aureus [34] = assay: Antibiofilm activity against methicillin-resistant Staphylococcus aureus LAC established catheter-associated biofilm model at 20 times MIC after 72 hrs relative to control; type: functional

Compound: CCCCCCC(=O)N[C@@H](CCN)C(=O)N[C@@H](Cc1ccccc1)C(=O)N[C@@H](CCN)C(=O)N[C@H](Cc1ccccc1)C(=O)N[C@@H](CC(C)C)C(=O)N[C@@H](CCN)C(=O)N[C@H](CC(C)C)C(=O)N[C@@H](Cc1ccccc1)C(=O)N[C@@H](CO)C(N)=O (Heptanoyl-[Dab]F[Dab][dF]L[Dab][dL]FS-NH2)
- MIC (Staphylococcus aureus [1]): 8 µg/mL (≈ 6.75 µM)
- MBC (Acinetobacter baumannii [2]): 4 µg/mL (≈ 3.38 µM)
- MBC (Klebsiella pneumoniae [3]): 2 µg/mL (≈ 1.69 µM)
- MIC (Pseudomonas aeruginosa [4]): 1 to 2 µg/mL (≈ 0.844 to 1.69 µM)
- MIC (Staphylococcus aureus [5]): 8 µg/mL (≈ 6.75 µM)
- MBC (Enterococcus faecium [6]): 16 µg/mL (≈ 13.5 µM)
- MBC (Escherichia coli [7]): 8 to 16 µg/mL (≈ 6.75 to 13.5 µM)
- MIC (Escherichia coli [8]): 32 µg/mL
- MIC (Acinetobacter baumannii [9]): 2 to 4 µg/mL (≈ 1.69 to 3.38 µM)
- Activity (Pseudomonas aeruginosa [10]): inactive
- MIC (Escherichia coli [11]): 0.5 to 2 µg/mL (≈ 0.422 to 1.69 µM)
- MBC (Staphylococcus aureus [12]): 8 to 32 µg/mL (≈ 6.75 to 27 µM)
- MIC (Enterococcus faecium [13]): 8 µg/mL (≈ 6.75 µM)
- MBC (Staphylococcus aureus [14]): 8 to 16 µg/mL (≈ 6.75 to 13.5 µM)
- MBC (Pseudomonas aeruginosa [15]): 4 µg/mL (≈ 3.38 µM)
- MIC (Klebsiella pneumoniae [16]): 1 µg/mL (≈ 0.844 µM)
- MIC (Staphylococcus aureus [17]): 32 to 64 µg/mL

Compound: CC[C@H](C)[C@H](NC(=O)[C@H](CCN)NC(=O)[C@@H](N)CC1CCCCC1)C(=O)N[C@@H](CCN)C(=O)N[C@H](Cc1ccccc1)C(=O)N[C@@H](CC(C)C)C(=O)N[C@@H](CCN)C(=O)N[C@@H](C(=O)N[C@@H](CC(C)C)C(=O)N[C@@H](CO)C(N)=O)C(C)C (H-[Cha][Dab]I[Dab][dF]L[Dab][dV]LS-NH2)
- MIC (Staphylococcus aureus [1]): 32 µg/mL (≈ 28 µM)
- fold change (FC) (Acinetobacter baumannii [18]): 32 - 64
- MIC (Escherichia coli [19]): > 32 µg/mL
- MIC (Escherichia coli [20]): > 32 µg/mL
- MIC (Pseudomonas aeruginosa [4]): 2 to 8 µg/mL (≈ 1.75 to 7 µM)
- MIC (Acinetobacter baumannii [21]): 0.0039 to 0.0078 µg/mL
- fold change (FC) (Acinetobacter baumannii [22]): 4096
- MIC (Escherichia coli [23]): 1 to 2 µg/mL
- fold change (FC) (Klebsiella pneumoniae [24]): 1
- MIC (Staphylococcus aureus [5]): > 32 µg/mL
- fold change (FC) (Acinetobacter baumannii [25]): 2 - 4
- fold change (FC) (Acinetobacter baumannii [26]): 64
- fold change (FC) (Klebsiella pneumoniae [27]): >=8192
- MIC (Escherichia coli [8]): 2 µg/mL
- MIC (Acinetobacter baumannii [9]): ≥ 32 µg/mL
- MIC (Escherichia coli [11]): 4 to 8 µg/mL (≈ 3.5 to 7 µM)
- MIC (Enterococcus faecium [13]): > 32 µg/mL
- fold change (FC) (Klebsiella pneumoniae [28]): 1
- MIC (Escherichia coli [29]): > 32 µg/mL
- fold change (FC) (Acinetobacter baumannii [30]): 2048
- fold change (FC) (Klebsiella pneumoniae [31]): 2048 - 4096
- MBC (Pseudomonas aeruginosa [15]): 16 to 32 µg/mL (≈ 14 to 28 µM)
- fold change (FC) (Klebsiella pneumoniae [32]): 512
- MIC (Klebsiella pneumoniae [16]): 32 µg/mL (≈ 28 µM)
- MIC (Staphylococcus aureus [17]): > 64 µg/mL
- MIC (Klebsiella pneumoniae [33]): 0.0039 µg/mL

Compound: CCO/N=C(\C(=O)N[C@@H]1C(=O)N2C(C(=O)[O-])=C(Sc3nc(-c4cc[n+](C)cc4)cs3)CS[C@H]12)c1nsc(NP(=O)(O)O)n1
- Activity (Staphylococcus aureus [34]): inactive
